Test results as given in ChEMBL document CHEMBL1147042, “Modafinil enhances thalamocortical activity by increasing neuronal electrotonic coupling” (2007).
Calls of active or inactive are those of the source. The rule behind the calls is not given here.

Legend:
Rattus norvegicus [1] = species on record: Rattus norvegicus; assay: Reversal of increase in electronic coupling in Sprague-Dawley rat cortical interneurons assessed as input conductance change at 50 uM in presence of gap junction inhibitor mefloquine by […]; type: functional
Thalamocortex [2] = assay: Effect on C57BL/6 mouse thalamocortical activity in presence of CaMK2 inhibitor KN93 by voltage-sensitive dye imaging method; type: functional; details: Brain
Cortex [3] = assay: Induction of 10-Hz shock-stimulated Sprague-Dawley rat cortical activity assessed as increase in slope of rising phase at 0.2 uM after 15 mins by voltage-sensitive dye imaging method; type: functional
Procedure, shortened: (§1)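 Rat barrel-cortex slices (300–450 μm) came from Sprague–Dawley rats of either sex, P10–18. Slices recovered at 35°C for ≥30 min, then were held in oxygenated ACSF (pH 7.4) at 32°C. Staining used RH 414 or di-4-ANEPPS (0.025 mg/ml). White matter was stimulated at 10 Hz or 40 Hz. Modafinil was applied for 15 min. Optical response was taken as fractional fluorescence ΔF/F.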

Cortex [4] = assay: Induction of 10-Hz shock-stimulated Sprague-Dawley rat cortical activity assessed as increase in slope of rising phase after 15 mins by voltage-sensitive dye imaging method; type: functional; procedure, shortened: as §1
Thalamocortex [5] = assay: Effect on paired-pulse ventrobasal stimulation induced excitatory postsynaptic current in 40-Hz shock-stimulated C57BL/6 mouse thalamocortical slices; type: functional, tissue-based; details: Brain
Rattus norvegicus [6] = species on record: Rattus norvegicus; assay: Reduction of input resistance in Long-Evans rat inferior olivary neurons at 150 uM relative to control by single-patch clamp method; type: functional
Procedure, shortened: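 Input resistance was probed with hyperpolarizing current pulses before and after local application of modafinil (100–150 μM).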

Cortex [7] = assay: Induction of 40-Hz shock-stimulated Sprague-Dawley rat cortical activity assessed as increase in slope of rising phase at 0.2 uM after 15 mins by voltage-sensitive dye imaging method; type: functional; procedure, shortened: as §1
Thalamocortex [8] = assay: Induction of 40-Hz shock-stimulated C57BL/6 mouse thalamocortical activity assessed as increase in peak amplitude at 0.2 uM after 15 mins by voltage-sensitive dye imaging method; type: functional, Brain
Procedure, shortened: (§2)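 Thalamocortical slices (350–400) came from C57BL/6 mice of either sex, P7–20, anesthetized with pentobarbital 120 mg/kg i.p. Slices recovered at 35°C for ≥30 min, then sat in oxygenated ACSF (pH 7.4) at 32°C. They were stained with RH 414 or di-4-ANEPPS (0.025 mg/ml). White matter received 10-Hz and/or 40-Hz electrical stimulation. Modafinil was bath-perfused and read at 15 min. Signal was ΔF/F.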

[9] = Increase in electronic coupling in Sprague-Dawley rat cortical interneurons assessed as coupling coefficient at 100 uM by […]; type: functional
Cortex [10] = assay: Induction of 10-Hz shock-stimulated Sprague-Dawley rat cortical activity assessed as increase in peak amplitude at 0.2 uM after 15 mins by voltage-sensitive dye imaging method; type: functional; procedure, shortened: as §1
Cortex [11] = assay: Induction of 40-Hz shock-stimulated Sprague-Dawley rat cortical activity assessed as increase in peak amplitude at 100 uM after 15 mins by voltage-sensitive dye imaging method; type: functional; procedure, shortened: as §1
Cortex [12] = assay: Induction of 10-Hz shock-stimulated Sprague-Dawley rat cortical activity assessed as increase in peak amplitude at 100 uM after 15 mins by voltage-sensitive dye imaging method; type: functional; procedure, shortened: as §1
Thalamocortex [13] = assay: Effect on C57BL/6 mouse thalamocortical activity in presence of PKA inhibitor KT5720 by voltage-sensitive dye imaging method; type: functional; details: Brain
Cortex [14] = assay: Induction of 40-Hz shock-stimulated Sprague-Dawley rat cortical activity assessed as increase in slope of rising phase after 15 mins by voltage-sensitive dye imaging method; type: functional; procedure, shortened: as §1
Cortex [15] = assay: Induction of 40-Hz shock-stimulated Sprague-Dawley rat cortical activity assessed as increase in peak amplitude at 0.2 uM after 15 mins by voltage-sensitive dye imaging method; type: functional; procedure, shortened: as §1
Thalamocortex [16] = assay: Induction of 40-Hz shock-stimulated C57BL/6 mouse thalamocortical activity assessed as increase in slope of rising phase after 15 mins by voltage-sensitive dye imaging method; type: functional, Brain; procedure, shortened: as §2
Thalamocortex [17] = assay: Effect on excitatory synaptic transmission in C57BL/6 mouse thalamocortical slices assessed as increase in input conductance in presence of GABAA, GABAB and NMDA blockers by single patch clamp recording; type: functional, Brain
Thalamocortex [18] = assay: Induction of 10-Hz shock-stimulated C57BL/6 mouse thalamocortical activity assessed as increase in peak amplitude at 0.2 uM after 15 mins by voltage-sensitive dye imaging method; type: functional, Brain; procedure, shortened: as §2
Thalamocortex [19] = assay: Induction of 10-Hz shock-stimulated C57BL/6 mouse thalamocortical activity assessed as increase in slope of rising phase after 15 mins by voltage-sensitive dye imaging method; type: functional, Brain; procedure, shortened: as §2
Rattus norvegicus [20] = species on record: Rattus norvegicus; assay: Increase in electronic coupling of Long-Evans rat inferior olivary neurons in presence of CaMK2 inhibitor KN93 by single-patch clamp method; type: functional
Rattus norvegicus [21] = species on record: Rattus norvegicus; assay: Increase in electronic coupling in Sprague-Dawley rat cortical interneurons assessed as input conductance change at 50 uM by […]; type: functional
Thalamocortex [22] = assay: Induction of 10-Hz shock-stimulated C57BL/6 mouse thalamocortical activity assessed as increase in peak amplitude at 100 uM after 15 mins by voltage-sensitive dye imaging method; type: functional, Brain; procedure, shortened: as §2
Thalamocortex [23] = assay: Induction of 40-Hz shock-stimulated C57BL/6 mouse thalamocortical activity assessed as increase in peak amplitude at 100 uM after 15 mins by voltage-sensitive dye imaging method; type: functional, Brain; procedure, shortened: as §2
Thalamocortex [24] = assay: Induction of 40-Hz shock-stimulated C57BL/6 mouse thalamocortical activity assessed as increase in slope of rising phase at 0.2 uM after 15 mins by voltage-sensitive dye imaging method; type: functional, Brain; procedure, shortened: as §2
Thalamocortex [25] = assay: Induction of 10-Hz shock-stimulated C57BL/6 mouse thalamocortical activity assessed as increase in slope of rising phase at 0.2 uM after 15 mins by voltage-sensitive dye imaging method; type: functional, Brain; procedure, shortened: as §2
Rattus norvegicus [26] = species on record: Rattus norvegicus; assay: Increase in electronic coupling of Long-Evans rat inferior olivary neurons at 150 uM by single-patch clamp method; type: functional
Procedure, shortened: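 Paired patch recording was done at 32°C in ACSF. Hyperpolarizing current was injected into one neuron of a pair. Coupling coefficient = coupled-cell response ÷ injected-cell response, averaged over 10–20 trials. Measured before and after 150 μM modafinil; n = 7 pairs.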

With NC(=O)C[S+]([O-])C(c1ccccc1)c1ccccc1 (stereo unspecified) [MODAFINIL] the Activity (Rattus norvegicus [1]) was “Active”, the Activity (Thalamocortex [2]) was “inactive” and the Activity (Cortex [3]) was 67%. For the same compound, the Activity (Cortex [4]) was 31%, the Activity (Thalamocortex [5]) was “inactive” and the Activity (Rattus norvegicus [6]) was “Active”. It also gave an Activity (Cortex [7]) of 35%, an Activity (Thalamocortex [8]) of 75% and an Activity [9] of 70%. It also gave an Activity (Cortex [10]) of 70%, an Activity (Cortex [11]) of 75% and an Activity (Cortex [12]) of 65%. The Activity (Thalamocortex [13]) was “Active”, the Activity (Cortex [14]) was 32% and the Activity (Cortex [15]) was 75%. It also gave an Activity (Thalamocortex [16]) of 32%, an Activity (Thalamocortex [17]) of 31% and an Activity (Thalamocortex [18]) of 70%. For the same compound, the Activity (Thalamocortex [19]) was 31%, the Activity (Rattus norvegicus [20]) was “inactive” and the Activity (Rattus norvegicus [21]) was “Active”. It also gave an Activity (Thalamocortex [22]) of 65%, an Activity (Thalamocortex [23]) of 75% and an Activity (Thalamocortex [24]) of 35%. For the same compound, the Activity (Thalamocortex [25]) was 67% and the Activity (Rattus norvegicus [26]) was “Active”.
